Assay results collected from several papers.
Lines come from different studies, so protocols differ.
Observed: cell growth or viability

SMILES | cell line | test | setting | quantity | result
C[C@@H]1CC[C@@H]([C@@](C)(O)Cn2cnc3ccccc32)[C@H](OCc2ccccc2)C1 | MCF7 | MTT | 10 µM, 72 h | inhibition | 55.2%
CC(=O)c1nn(-c2ccccc2Cl)/c(=N/N=C(\C)c2ccc(NC(=O)c3ccccc3)cc2)s1 | MCF7 | MTT | 0.625 µM | viability | 6.6%
O=C(Nc1ccccc1)Nc1ccc(Oc2nnc(-c3ccc(Cl)cc3)c3ccccc23)cc1 | MCF7 | MTT | 0.625 µM | cell death | 95.4%
CC(=O)c1nn(-c2ccc(C)cc2)/c(=N/N=C(\C)c2ccc(NC(=O)c3ccccc3)cc2)s1 | MCF7 | MTT | 0.625 µM | viability | 4.79%
Cc1c(C(=O)O)ccc2c3n(nc12)[C@@H]1[C@H](C3)N(CC2CC2)[C@@]2(C(=O)Nc3cc(Cl)ccc32)[C@H]1c1cccc(Cl)c1F | SJSA-1 |  |  | GI50 | 0.31 nM
C=CC(=O)NC1CCN(c2ncc3ncnc(Nc4ccc(Oc5ccc6c(c5)ncn6C)c(C)c4)c3n2)CC1 | SW-620 |  |  | EC50 | 82.4 nM
CCOC(=O)c1nn(-c2cccc(Cl)c2)/c(=N/N=C(\C)c2ccc(NC(=O)c3ccc(Cl)cc3)cc2)s1 | MCF7 | MTT | 10 µM | viability | 3.71%
CC(=NNC(=O)c1ccccc1)c1ccc(Nc2nnc(-c3ccc(Cl)cc3)c3ccccc23)cc1 | MCF7 | MTT | 5 µM, 24 h | viability | 5.18%
C[C@@H]1CC[C@@H]([C@](O)(CNCc2cccc3ccccc23)COCc2ccccc2)[C@H](OCc2ccccc2)C1 | MCF7 | MTT | 10 µM, 72 h | inhibition | 81.1%
CC(=NNC(=O)c1ccccc1Cl)c1ccc(Nc2nnc(-c3ccc(Cl)cc3)c3ccccc23)cc1 | MCF7 | MTT | 0.625 µM | cell death | 0.177%
COc1ccc(COC[C@@](O)(CNCc2ccc(F)cc2)[C@@H]2CC[C@@H](C)C[C@H]2OCc2ccc(OC)cc2)cc1 | MCF7 | MTT | 30 µM, 72 h | inhibition | 101%
CC(=NNC(=O)c1ccccc1O)c1ccc(Nc2nnc(-c3ccc(Cl)cc3)c3ccccc23)cc1 | MCF7 | MTT | 5 µM | cell death | 66.2%
CCOC(=O)c1nn(-c2cccc(Cl)c2)/c(=N/N=C(\C)c2ccc(NC(=O)c3ccccc3)cc2)s1 | MCF7 | MTT | 78 nM | viability | 87.7%
C[C@@H]1CC[C@@H]([C@](C)(O)Cn2ccnc2)[C@H](OCc2ccccc2)C1 | MCF7 | MTT | 30 µM, 72 h | inhibition | 34.6%
CC(=NNC(=S)Nc1ccccc1)c1ccc(Nc2nnc(-c3ccc(Cl)cc3)c3ccccc23)cc1 | MCF7 | MTT | 1.25 µM, 24 h | viability | 27.5%
